A selection: hits, their analogues and other compounds. The true share with any hit is near 2.6%.
b-catenin transl: modulators of beta-catenin nuclear translocation, primary screen, imaging, HeLa cells, immunofluorescence, high-content | nuclear translocation activity, % at 5 µM | 0.3% of 190,000 active;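 active means nuclear translocation activity above 50% at 5 µM, with a well cell count of 50 or more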;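 further: per-cell ratio of nuclear to cytoplasmic median beta-catenin stain intensity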
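assay system = human HeLa cells, endogenous beta-catenin | times = compound treatment 24 h, 37°C, 5% CO2 | detection = Anti-beta-catenin immunofluorescence on PFA-fixed, Triton-permeabilized cells, DAPI nuclei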
NPY-Y2 antag: NPY-Y2 receptor antagonists, primary screen, cell-based | Neuropeptide Y receptor type 2 (Homo sapiens), P49146 | NPY-Y2 expressing cells, antagonist mode | inhibition, % at 2.7 µM | 0.99% of 140,000 active | AID 793, 2007
NPY-Y1 antag: NPY-Y1 receptor antagonists, primary screen, cell-based | Neuropeptide Y receptor type 1 (Homo sapiens), P25929 | HEK293-CNG Y1 cells, membrane potential fluorescence; NPY at EC95, then isoproterenol | inhibition, % at 3.6 µM | 1% of 200,000 active | AID 1040, 2008;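 active means inhibition above the campaign mean inhibition of all tested compounds plus 3 SD, cut at about 20% in these data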
Target sequence (P25929 whole entry, looked up): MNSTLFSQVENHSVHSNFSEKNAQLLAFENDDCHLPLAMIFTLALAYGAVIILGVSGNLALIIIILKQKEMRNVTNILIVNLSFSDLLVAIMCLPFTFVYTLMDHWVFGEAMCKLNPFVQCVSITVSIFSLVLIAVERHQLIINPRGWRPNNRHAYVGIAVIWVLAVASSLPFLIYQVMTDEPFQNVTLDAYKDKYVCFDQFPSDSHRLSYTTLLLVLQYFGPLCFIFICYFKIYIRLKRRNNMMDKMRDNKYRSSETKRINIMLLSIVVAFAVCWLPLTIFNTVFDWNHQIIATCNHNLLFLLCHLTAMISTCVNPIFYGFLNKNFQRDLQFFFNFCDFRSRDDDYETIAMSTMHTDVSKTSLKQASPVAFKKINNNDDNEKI
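Material: HEK293 cells co-expressing NPY Y1 receptor and cyclic-nucleotide gated channel. Timing: compound incubation 1 h at room temperature, readout 45 min post-stimulation. Signal: fluorescence, membrane potential probe.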
NPY2 pot ag: NPY-Y2 potentiators or agonists, primary screen, cell-based | Neuropeptide Y receptor type 2 (Homo sapiens), P49146 | cells expressing NPY-Y2, potentiator/agonist read-out | activation, % at 3.6 µM | 0.45% of 220,000 active | AID 1359, 2008; in the data active means activation above about 27%;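 further: cells stimulated with NPY near EC25 plus isoproterenol at EC100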
NPY-Y1 PAM-ag: NPY-Y1 receptor potentiators or agonists, primary screen, cell-based | AID 1304, 2008 | 0.37% of 220,000 active | activation, % at 3.6 µM | NPY-Y1 expressing cells, potentiator/agonist activation; in the data active means activation above about 33%, passing the limit was not always enough;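 further: cells stimulated with NPY at EC10 then isoproterenol at EC100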
MT stabilizer: microtubule stabilizers in HeLa cells, primary screen, imaging, high-content imaging; AID 2205, 2009; 0.83% of 200,000 active; HeLa tubulin immunostaining HCS, 24 h; share of cells brighter than vehicle mean+2SD; % tubulin-high responders, % at 10 µM;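 active means plate Z-score above 3 for both tubulin-high and condensed-nucleus cell shares, with cell loss under 80%, at 10 µM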;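 further: anti alpha tubulin signal scored within the nucleus-defined area of each cell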
NPY1 antag conf: NPY-Y1 receptor antagonists, retest of hits, confirmation, HEK293-CNG cells, membrane potential fluorescence, triplicate; AID 1254, 2008; 21% of 1,200 active; inhibition, % at 3.6 µM; cAMP; NPY challenge against isoproterenol-raised cAMP; shares compounds with NPY-Y1 antag; in the data active means inhibition above about 20%
NPY-Y2 antag ct: NPY-Y2 receptor antagonists, selectivity check, confirmation, counter-screen for NPY-Y1 antagonist project, HEK293-CNG cells, membrane potential fluorescence, triplicate; shares compounds with NPY-Y1 antag; antagonism; cells given NPY, then isoproterenol; inhibition, % at 3.6 µM; 28% of 1,200 active
Hits are given with their value; 0 = inactive; - = no result shown. Unless noted, no stated cut-off is given here; in the data, active means inhibition above about 17%; inactive means the rest.

SMILES	b-catenin transl	NPY-Y2 antag	NPY-Y1 antag	NPY2 pot ag	NPY-Y1 PAM-ag	MT stabilizer	NPY1 antag conf	NPY-Y2 antag ct
CCc1ccc(N2CCCn3c2nc2c3c(=O)n(CCN3CCOCC3)c(=O)n2C)cc1	0	-	-	-	-	-	-	-
CCOC(=O)c1cnn(-c2nc(-c3ccccc3)cs2)c1C(F)(F)F	0	0	20	0	0	0	0	0
CN(C)c1ccnc(N(Cc2ccccc2)Cc2ccccc2)c1C#N	0	0	38.7	0	0	0	47.8	82.9
Cc1cc(C)c(NS(=O)(=O)c2ccc(NC(=O)CCC(=O)O)cc2)c(C)c1	0	-	0	0	0	0	-	-
COc1ccc(S(=O)(=O)N2CCN(c3cccc(C)c3C)CC2)cc1	-	0	0	0	0	0	-	-
O=C(NC(NNc1ccc([N+](=O)[O-])cc1)(C(F)(F)F)C(F)(F)F)c1ccccc1Cl	0	0	0	0	0	0	-	-
CCN(CC)C(=O)CSc1nc2c(sc(=S)n2Cc2ccco2)c(=O)n1-c1ccccc1	0	0	27	0	0	0	0	0
O=C(NC1CC2CCCC(C1)N2Cc1cccs1)c1ccc([N+](=O)[O-])cc1 (centres undefined)	0	-	0	0	0	0	-	-
CCCCN(C)C(=O)c1nc2ccccn2c1CN1CCN(C/C=C/c2ccccc2)CC1	0	-	26	0	0	0	0	0
Cc1nc(-c2cccc(NS(=O)(=O)c3ccc4ccccc4c3)c2)cs1	0	0	32	0	0	0	0	0
C=CCc1ccccc1OCCSc1nc2ccc([N+](=O)[O-])cc2s1	0	0	21	0	0	0	0	0
CCOC(=O)c1sc(N(Cc2ccccc2)C(=O)COC(=O)c2ccccc2O)nc1C	0	0	20.2	0	0	0	0	0
O=C(/C=C/c1ccccc1)NCCSCc1ccc(Cl)cc1	0	0	21	0	0	0	0	0
Oc1cc2ccccc2cc1-c1n[nH]c(=S)o1	0	0	40	0	0	0	0	0
CCC1(CC)NC(=O)N(CC(=O)OCC(=O)Nc2ccc(F)c(F)c2F)C1=O	0	-	0	0	0	0	-	-
O=C(COC(=O)CCC(=O)c1ccc(Cl)cc1)NCc1ccco1	0	-	22.1	0	0	0	0	0
COc1ccc(-n2nc3c(c2NC(=O)c2c(-c4ccccc4Cl)noc2C)CS(=O)(=O)C3)cc1	0	0	38	0	0	0	0	0
O=C1N(c2ccccc2)C[C@@H]2C[C@@H](c3cc4ccccc4o3)N3CCC[C@@]123	0	-	27	0	0	0	0	0
COc1ccc(-c2csc(N(CCc3ccccc3)C(=O)COc3ccccc3)n2)cc1	0	0	32	0	0	0	0	0
c1ccc(-c2cn(-c3ccccc3)c3[n+]2CCS3)cc1	0	-	0	0	0	0	-	-
Cc1ccc(-n2ncc(C(=O)Nc3cc(Cl)ccc3Cl)c2C2CCNCC2)cc1	0	-	0	0	0	0	-	-
C/C(=N\Nc1ccc(S(=O)(=O)N2CCOCC2)cc1[N+](=O)[O-])C(C)C	0	-	0	0	0	0	-	-
Cn1c(=O)[nH]c(=O)c2c1nc(CN1CCN(c3cccc(Cl)c3)CC1)n2CCCc1ccccc1	0	0	0	0	0	0	-	-
CCC(C)(C(=O)NC1CCCCC1)N(Cc1cccs1)C(=O)c1ccc(=O)[nH]c1 (centres undefined)	0	0	0	0	0	0	-	-
CC1=C(C(=O)Nc2ccccc2)C(c2sccc2C)n2nnnc2N1 (centres undefined)	-	0	0	0	0	0	-	-
CCc1n[nH]c(=S)n1/N=C/c1c(C)nn(-c2ccccc2)c1Cl	0	-	45	0	0	0	32	53
CCn1ncc(C2=NOC(C(=O)Nc3ccc(C)cc3)C2)c1C (centres undefined)	0	0	0	0	0	0	-	-
NC(=O)C(=O)NCCCN1CCOCC1	0	-	0	0	0	0	-	-

Assay outcomes from PubChem BioAssay.
